Screening results as filed in PubChem.
Redox H2O2 prof: compounds producing H2O2 with reducing agent – biochemical, NIH compound library profiling, artefact control for MLSCN library redox annotation, primary screen. DTT-dependent redox cycling H2O2, phenol red/HRP absorbance; 100% = 100 µM peroxide control, 0% = buffer. activation, % at 10 µM. AID 878. actives 0.03% (n = 200,000);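 active = activation of at least 50% relative to the plate's high and low controls in the primary single-dose screen; inactive = activation below 50%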;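 note: compound incubated with DTT at 0.8 mM final as the reducing agent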
Diaphorase inh: counter-screen for diaphorase-based assays: diaphorase inhibitors and chemical oxidizers. diaphorase resazurin-to-resorufin fluorescence, NADH, 16 min; bacterial (C. kluyveri) enzyme, not human. inhibition, % at 20 µM. actives 0.69% (n = 190,000). AID 1217;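 active = primary screen inhibition at 20 µM above a set limit, cut at about 50% in these data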;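 note: plate controls were DMSO with full reaction for no effect and wells lacking NADH for full effect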
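Test system: Clostridium kluyveri diaphorase enzyme / Quantity: diaphorase at 0.14 U/mL in enzyme working solution / Incubation: 16-min room-temperature incubation before reading / Benchmarks: NADH-free wells as positive control, DMSO-only neutral wells / Signal: resorufin fluorescence 544/590 nm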
G6PDH counter: inhibits Leuconostoc G6PDH, flagging false hits in G6PDH-based assays; Purified L. mesenteroides G6PDH, diaphorase/resazurin coupled fluorescence, 45 min; inhibition, % at 5 µM; actives 0.12% (n = 200,000)
PfG6PD inh: PfG6PD (Plasmodium falciparum) enzyme inhibition. PfGluPho enzyme, NADPH resazurin-diaphorase fluorescence. inhibition, % at 20 µM. actives 0.78% (n = 350,000);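 active = inhibition reaching at least a set limit at 20 µM in the primary screen, cut at about 59% in these data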;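 note: 0% = DMSO wells with substrate and 100% = DMSO wells lacking glucose-6-phosphate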
Diaphorase act: counter-screen for diaphorase-based assays: diaphorase activators and chemical reducers; Diaphorase/resazurin coupled assay, resorufin fluorescence, 16 min; active compounds read high; 1 = vehicle wells, 0 = NADH-free wells; activation factor at 20 µM; actives 0.005% (n = 190,000); AID 1229;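 active = diaphorase activity raised at least twofold by the compound at 20 µM; inactive = activation factor below 2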
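Assay system: bacterial diaphorase enzyme (C. kluyveri) / Input: enzyme 0.07 U/mL final / Medium: 50 mM HEPES pH 7.4 with 4.542 mM MgCl2, 0.005% Tween 20 / Doses: single compound dose of 20 µM, 1% DMSO final / Incubation: 16 min enzyme reaction, ambient temperature / Signal: fluorescence, excitation 544 nm and emission 590 nm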
L major viab: reduces viability of Leishmania major promastigotes; resazurin fluorescence viability; inhibition, % at 10 µM; actives 9% (n = 200,000); AID 1063;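 note: promastigotes grown with compound for 44 hours at 28 °C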
Active calls of the source: *; x = not tested or not shown. The entries come from a sample that favours hits as a whole. Cut-off read from the data, not from the text of the source, unless noted: active = inhibition above about 50%; inactive = the rest.

SMILES	Redox H2O2 prof	Diaphorase inh	G6PDH counter	PfG6PD inh	Diaphorase act	L major viab
CC(C)CCN1CCN(Cc2nc3c(s2)CCCC3)CC1CCO (centres undefined)	1	4	12	7	1	75*
COc1ccc(-c2cn3cccnc3n2)cc1NS(=O)(=O)c1ccccc1	-10	1	2	19	1	2
O=C(NNC(=O)c1ccccc1Br)c1ccc(SCC2CCCO2)c([N+](=O)[O-])c1 (centres undefined)	-3	11	4	-20	0.9	-9
COc1ccc(OCCN2CCN(C3CC(=O)N(CCC(C)C)C3=O)CC2)cc1 (centres undefined)	-2	-7	12	3	1.1	92*
CCOC(=O)c1ccc(NC(=O)COc2ccc(CNC3CCCCC3)cc2OC)cc1	-1	2	0	15	1	94*
CC1(C)Cc2c(cnn2-c2cccc(F)c2)C(NC(=O)CN2CCCC2=O)C1 (centres undefined)	x	x	x	-7	x	x
COc1cccc(/C=C2\SC(N3CCCC(C)C3)=NC2=O)c1OC (centres undefined)	x	x	x	-7	x	x
O=C(CN1C2=NCCCN2c2ccccc21)c1cccc(Br)c1	0	-6	-3	16	1.1	94*
CCOC(=O)N1CCN(CC(=O)Nc2ccc([N+](=O)[O-])cc2C(=O)Nc2ccccc2F)CC1	0	12	-4	0	0.9	75*
Cc1cccc(NC(=O)C2Cc3ccccc3CN2C(=O)OCc2ccccc2)c1C (centres undefined)	-1	20	17	-1	0.8	98*
O=C(Nc1ccccn1)C(F)(F)C(F)(F)C(F)(F)C(F)(F)C(=O)Nc1ccccn1	0	13	11	-7	0.9	70*
S=C(NCc1ccccc1)N1CCn2cccc2C1c1cccnc1 (centres undefined)	0	12	3	9	0.9	91*
Cc1nnc(SC(C)C(=O)Nc2c(C)n(C)n(-c3ccccc3)c2=O)n1N (centres undefined)	0	15	10	8	0.9	1
CCOC(=O)c1c(NC(=O)COC(=O)c2c(C)noc2C)sc2c1CCC2	3	20	0	-6	0.8	-1
Nc1c(S(=O)(=O)c2cccs2)c2nc3ccccc3nc2n1/N=C/c1cccc(O)c1	2	42	-1	6	0.6	58*
O=C(CS(=O)(=O)Cc1ccccc1)NCCc1ccc(F)cc1	x	x	x	5	x	x
CCCN1C(=O)/C(=c2\sc3nc(=O)c(Cc4ccc(C)cc4)nn3c2=O)c2ccccc21	0	28	16	34	0.7	-6
O=C(Nc1ncccn1)C1c2ccccc2Oc2ccccc21	0	-4	-2	-2	1	55*
CC(C)(C)OC(=O)N1CCC(CC2CC(c3cccc(Br)c3)=NO2)(C(=O)O)CC1 (centres undefined)	x	x	x	3	x	x
CCn1c(COc2ccc3c(c2)OCO3)nnc1SCC(=O)c1ccc(Cl)cc1	0	9	8	12	0.9	-7
O=C(Nc1ccc(Oc2ccc(Br)cc2)cc1)C1=CC=CN2CCS(=O)(=O)N=C12	x	x	x	3	x	x
Cc1ccc(NS(=O)(=O)c2ccc(NC(=O)C(C)Sc3ccc(Cl)cc3)cc2)c(C)c1 (centres undefined)	0	23	-6	15	0.8	92*
CC1(C)C(C=C(Cl)Cl)C1C(=O)N1CCN(c2ccccc2)CC1 (centres undefined)	-8	24	-12	16	0.8	0
CC(C)c1ccc(NC(=S)N2CCN(Cc3ccccc3)CC2)cc1	0	12	5	-23	0.9	86*
COc1cc(CNCC(O)c2ccccc2)ccc1OCc1ccc(Cl)nc1 (centres undefined)	-1	5	11	-16	1	100*
SMILES	Redox H2O2 prof	Diaphorase inh	G6PDH counter	PfG6PD inh	Diaphorase act	L major viab
Clc1ccc(CSC2=NCCCN2)cc1Cl	-2	-6	2	-11	1.1	91*
NN=C1c2ccccc2-c2ccc(N)cc21	x	x	x	22	x	x
COC(=O)C1CCN(c2ccc(Cl)nn2)CC1	-2	13	3	-14	0.9	1
Cc1ccccc1C(=O)O/N=C/c1c(N2CCOCC2)n(C)c2ccccc12	-4	12	1	15	0.9	100*
CN(CC(=O)Nc1ccc(F)cc1)C(=O)C1CCN(C(=O)Nc2ccccc2)CC1	x	x	x	3	x	x
CN(C)CCC(=O)c1ccc(Cl)cc1	2	-7	4	15	1.1	100*
CCN1CCN(C(=O)CS(=O)(=O)Cc2nc(-c3cccc(OC)c3)oc2C)CC1	x	x	x	-11	x	x
CC(NC(=O)CCc1nnc(CCCc2ccccc2)o1)c1ccccc1 (centres undefined)	1	x	12	5	x	76*
CCCCCCCNC(=O)c1ccc(N2CCC3(CC2)OCCO3)c([N+](=O)[O-])c1	1	19	-10	33	0.8	94*
O=C(NCCc1cccs1)C1CC(c2c(Cl)cccc2Cl)=NO1 (centres undefined)	2	21	10	-3	0.8	2
OC(CCCN1CCC(O)(c2ccc(Cl)cc2)CC1)c1ccc(F)cc1 (centres undefined)	5	8	29	13	0.9	96*
CCOC(=O)c1c(NC(=O)CSc2ncccn2)sc2c1CCN(Cc1ccccc1)C2	0	13	6	10	0.9	99*
CCOC(=O)C1(CCCc2ccccc2)CCN(C(=O)C2CCCO2)CC1 (centres undefined)	0	4	13	-5	1	-4
c1ccc(Nc2nc(N3CCCCC3)nc(N3CCCCC3)n2)cc1	0	17	2	23	0.8	26
Cc1ccc(-n2nnnc2-c2cnc3ccc(Cl)cc3c2-c2ccccc2)cc1	-1	18	6	17	0.8	-4
CCOc1cc(CNCc2ccncc2)cc(Br)c1OCc1ccccc1F	-3	5	-1	-6	0.9	92*
N#C/C(=C\c1ccccc1)c1nc2ncccc2[nH]1	-4	13	8	5	0.9	66*
Cc1ccc(N=Nc2c(N)[nH]n3c(=O)cc(-c4ccccc4)nc23)cc1	-4	62*	-1	-5	0.4	94*
COc1ccccc1/C=C/C(=O)NCC(=O)N/N=C(\CCC(=O)O)c1ccccc1	0	11	11	-12	0.9	99*
COc1ccc(C2SCCN2C(=S)Nc2cccc(Cl)c2)cc1 (centres undefined)	0	7	0	37	0.9	80*
CC1(C)C[C@@H](O)CC2(C1)C[C@]1(C)CC(O)[C@H]2C(C)(C)C1 (some centres undefined)	x	x	x	1	x	x
Cc1cc(C)cc(OCCn2ccnc2)c1	x	x	x	14	x	x
Cc1ccc(Cl)cc1NC(=O)Cn1c(C)csc1=O	x	x	x	7	x	x
COc1ccc(NC(=O)CN2C(=O)COc3ccc(S(=O)(=O)N4CCCCC4)cc32)c(OC)c1	x	x	x	-3	x	x
CN(Cc1ccc(-n2cccn2)cc1)Cc1nc(-c2cnccn2)no1	1	0	13	6	1	-1
FC(F)(F)C(Oc1nc(NC2CCCCC2)nc(N2CCOCC2)n1)C(F)(F)F	-1	19	-3	9	0.8	81*
